# Results from ChEMBL document CHEMBL1926635, “Identification of novel molecular scaffolds for the design of MMP-13 inhibitors: a first round of lead optimization” (Eur J Med Chem, 2012).
# What was measured:
# [1] = molecular target: Collagenase 3 (Homo sapiens, UniProt P45452); assay: Inhibition of human MMP13 using Mca-Lys-Pro-Leu-Gly-Leu-Dap(Dnp)-Ala-Arg-NH2 as substrate pre-incubated for 4 hrs before substrate addition measured every 15 secs for 15 mins by fluorimetry
# [2] = molecular target: 72 kDa type IV collagenase (Homo sapiens, UniProt P08253); assay: Inhibition of human MMP2 using Mca-Lys-Pro-Leu-Gly-Leu-Dap(Dnp)-Ala-Arg-NH2 as substrate pre-incubated for 4 hrs before substrate addition measured every 15 secs for 15 mins by fluorimetry
# Method in brief: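 APMA 2 mM for 1 h at 37 °C activated the proenzyme. MMP-2 at 0.56 nM final was incubated with inhibitor for 4 h at 25 °C in pH 7.5 Tris buffer with NaCl, CaCl₂, 0.05% Brij-35 and 1% DMSO. Fluorescence was read at 325/395 nm, in triplicate. Percent inhibition was taken against the uninhibited control. IC50 came from ≥5 concentrations within 10–90% inhibition, fitted to Vi/Vo = 1/(1+[I]/IC50).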
# [3] = Dissociation constant, pKa of the compound; format: physicochemical
# [4] = molecular target: T1, Interstitial collagenase (Homo sapiens, UniProt P03956); assay: Inhibition of human MMP1 using Mca-Lys-Pro-Leu-Gly-Leu-Dap(Dnp)-Ala-Arg-NH2 as substrate pre-incubated for 4 hrs before substrate addition measured every 15 secs for 15 mins by fluorimetry
# T1 sequence (P03956 whole entry): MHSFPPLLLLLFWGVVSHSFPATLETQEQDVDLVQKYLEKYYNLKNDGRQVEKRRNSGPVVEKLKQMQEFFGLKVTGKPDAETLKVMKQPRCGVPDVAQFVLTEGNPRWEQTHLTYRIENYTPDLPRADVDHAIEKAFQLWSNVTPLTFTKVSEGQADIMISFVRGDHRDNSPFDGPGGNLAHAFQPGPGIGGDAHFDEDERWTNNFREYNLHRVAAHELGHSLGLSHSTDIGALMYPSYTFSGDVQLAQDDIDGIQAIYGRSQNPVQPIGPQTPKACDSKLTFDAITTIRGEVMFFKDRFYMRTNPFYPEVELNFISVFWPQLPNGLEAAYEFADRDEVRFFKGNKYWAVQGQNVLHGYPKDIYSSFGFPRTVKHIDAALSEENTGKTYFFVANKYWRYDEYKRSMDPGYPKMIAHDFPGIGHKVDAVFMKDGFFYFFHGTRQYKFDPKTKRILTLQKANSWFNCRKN
# Method in brief: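 Pro-MMP-1 activated with APMA 2 mM for 2 h at 37 °C. Enzyme at 2.0 nM final was pre-incubated with inhibitor for 4 h at 25 °C in Tris 50 mM pH 7.5, NaCl 150 mM, CaCl₂ 10 mM, 0.05% Brij-35 and 1% DMSO. Read-out was fluorescence at ex 325/em 395 nm, in triplicate. IC50 was fitted to Vi/Vo = 1/(1+[I]/IC50) using ≥5 concentrations giving 10–90% inhibition.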
# [5] = molecular target: Matrix metalloproteinase-14 (Homo sapiens, UniProt P50281); assay: Inhibition of recombinant human MMP14 catalytic domain using Mca-Lys-Pro-Leu-Gly-Leu-Dap(Dnp)-Ala-Arg-NH2 as substrate pre-incubated for 4 hrs before substrate addition measured every 15 secs for 15 mins by fluorimetry
# Method in brief: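 Catalytic domain used at 1 nM final and incubated with inhibitor for 4 h at 25 °C in Tris 50 mM pH 7.5, NaCl 150 mM, CaCl₂ 10 mM, 0.05% Brij-35 and 1% DMSO. Fluorescence was read at 325/395 nm, in triplicate. Percent inhibition was taken against the no-inhibitor control. IC50 was fitted to Vi/Vo = 1/(1+[I]/IC50) from ≥5 concentrations within 10–90% inhibition.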
# [6] = molecular target: Stromelysin-1 (Homo sapiens, UniProt P08254); assay: Inhibition of human MMP3 using Mca-Arg-Pro-Lys-Pro-Val-Glu-Nva-Trp-Arg-Lys(Dnp)-NH2 as substrate pre-incubated for 4 hrs before substrate addition measured every 15 secs for 15 mins by fluorimetry
# Method in brief: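 Pro-MMP-3 was activated with trypsin for 30 min at 37 °C, then quenched with soybean trypsin inhibitor. Enzyme at 5 nM final was pre-incubated with inhibitor for 4 h at 25 °C in Tris 50 mM pH 7.5, NaCl 150 mM, CaCl₂ 10 mM, 0.05% Brij-35 and 1% DMSO. Fluorescence was read at ex 325/em 395 nm, in triplicate. IC50 was fitted to Vi/Vo = 1/(1+[I]/IC50) from ≥5 concentrations giving 10–90% inhibition.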
# Sequence of Stromelysin-1 (P08254 whole entry): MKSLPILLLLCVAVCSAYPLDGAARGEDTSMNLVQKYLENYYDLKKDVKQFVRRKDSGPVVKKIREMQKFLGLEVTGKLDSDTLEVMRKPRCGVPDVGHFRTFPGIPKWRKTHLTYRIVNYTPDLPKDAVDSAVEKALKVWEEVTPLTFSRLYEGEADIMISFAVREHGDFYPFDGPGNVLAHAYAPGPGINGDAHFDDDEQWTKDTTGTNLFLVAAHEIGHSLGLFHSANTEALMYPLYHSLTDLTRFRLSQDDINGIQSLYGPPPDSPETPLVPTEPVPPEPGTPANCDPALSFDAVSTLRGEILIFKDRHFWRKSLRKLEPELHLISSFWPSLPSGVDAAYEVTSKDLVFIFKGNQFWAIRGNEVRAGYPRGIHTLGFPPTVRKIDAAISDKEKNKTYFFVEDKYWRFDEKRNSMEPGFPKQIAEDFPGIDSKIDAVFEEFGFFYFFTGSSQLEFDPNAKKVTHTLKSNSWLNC
# Sequence of 72 kDa type IV collagenase (P08253 whole entry): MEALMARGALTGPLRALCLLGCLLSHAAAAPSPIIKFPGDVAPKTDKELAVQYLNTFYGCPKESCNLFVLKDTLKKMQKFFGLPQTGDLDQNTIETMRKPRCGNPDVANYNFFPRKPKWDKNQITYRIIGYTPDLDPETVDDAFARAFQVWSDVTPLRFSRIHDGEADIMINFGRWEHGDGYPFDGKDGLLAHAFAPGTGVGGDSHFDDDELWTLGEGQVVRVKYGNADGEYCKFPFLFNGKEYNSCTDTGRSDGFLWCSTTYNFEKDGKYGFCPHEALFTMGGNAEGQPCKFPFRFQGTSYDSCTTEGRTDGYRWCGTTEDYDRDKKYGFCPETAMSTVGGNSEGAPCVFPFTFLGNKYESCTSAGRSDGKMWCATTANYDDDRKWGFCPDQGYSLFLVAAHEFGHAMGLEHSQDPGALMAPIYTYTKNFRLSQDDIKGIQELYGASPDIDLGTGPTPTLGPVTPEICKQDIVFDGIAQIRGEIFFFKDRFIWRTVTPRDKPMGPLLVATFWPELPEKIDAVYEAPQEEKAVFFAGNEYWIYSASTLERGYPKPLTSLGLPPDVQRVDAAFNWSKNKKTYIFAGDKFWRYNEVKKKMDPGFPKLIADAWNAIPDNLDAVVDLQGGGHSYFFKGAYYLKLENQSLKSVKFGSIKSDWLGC
SMILES,IC50 [1] [µM],IC50 [2] [µM],pKa [3],IC50 [4] [µM],IC50 [5] [µM],IC50 [6] [µM]
O=c1oc2ccccc2cc1-c1cn(-c2ccccc2)c(S)n1,177,–,–,–,–,–
O=C(O)c1cccc(-n2cc(-c3cc4ccccc4oc3=O)[nH]c2=S)c1,–,67,3.91,400,51,110
O=C(O)CCCN1C(=O)S/C(=C\C=C\c2ccccc2)C1=O,22,2.7,3.89,93,21,110
O=C(O)COc1ccccc1/C=C1/NC(=S)NC1=O,67,61,3.68,114,55,77
COc1ccc(-c2ccc(/C=C3/SC(=S)N(CC(=O)O)C3=O)o2)cc1,120,350,3.62,860,310,850
COc1ccc(-c2cs/c(=N\c3ccccc3)n2/N=C/c2ccccc2)cc1OC,140,120,–,360,150,230
CCOC(=O)c1cccc(-n2cc(-c3cc4ccccc4oc3=O)[nH]c2=S)c1,> 300,–,–,–,–,–
COc1ccc2oc(=O)c(-c3cn(-c4cccc(C(=O)O)c4)c(=S)[nH]3)cc2c1,3.2,–,–,–,–,–
O=C(O)c1cccc(-n2cc(-c3cc4cccc(O)c4oc3=O)[nH]c2=S)c1,5.5,–,–,–,–,–
COc1cc(Cl)cc2cc(-c3cn(-c4cccc(C(=O)O)c4)c(=S)[nH]3)c(=O)oc12,4.9,–,–,–,–,–
C=CCc1cc(OC)c2oc(=O)c(-c3cn(-c4cccc(C(=O)O)c4)c(=S)[nH]3)cc2c1,4.9,–,–,–,–,–
CCOc1ccc(-c2ccc(S(=O)(=O)N[C@@H](C(=O)O)C3CCN(C(=O)OC(C)C)CC3)s2)cc1,–,–,2.55,–,–,–
